Laboratory results taken from ChEMBL document CHEMBL1144889 (J Med Chem, 2003).
pEC50, pKi: −log10 of the molar value.

How the values were obtained:
Glucocorticoid receptor [1] = molecular target: T1, Glucocorticoid receptor (Homo sapiens, UniProt P04150); test: Transcriptional repression in HepG2 cells expressing human glucocorticoid receptor; format: functional, cell-based
T1 sequence (P04150 whole entry): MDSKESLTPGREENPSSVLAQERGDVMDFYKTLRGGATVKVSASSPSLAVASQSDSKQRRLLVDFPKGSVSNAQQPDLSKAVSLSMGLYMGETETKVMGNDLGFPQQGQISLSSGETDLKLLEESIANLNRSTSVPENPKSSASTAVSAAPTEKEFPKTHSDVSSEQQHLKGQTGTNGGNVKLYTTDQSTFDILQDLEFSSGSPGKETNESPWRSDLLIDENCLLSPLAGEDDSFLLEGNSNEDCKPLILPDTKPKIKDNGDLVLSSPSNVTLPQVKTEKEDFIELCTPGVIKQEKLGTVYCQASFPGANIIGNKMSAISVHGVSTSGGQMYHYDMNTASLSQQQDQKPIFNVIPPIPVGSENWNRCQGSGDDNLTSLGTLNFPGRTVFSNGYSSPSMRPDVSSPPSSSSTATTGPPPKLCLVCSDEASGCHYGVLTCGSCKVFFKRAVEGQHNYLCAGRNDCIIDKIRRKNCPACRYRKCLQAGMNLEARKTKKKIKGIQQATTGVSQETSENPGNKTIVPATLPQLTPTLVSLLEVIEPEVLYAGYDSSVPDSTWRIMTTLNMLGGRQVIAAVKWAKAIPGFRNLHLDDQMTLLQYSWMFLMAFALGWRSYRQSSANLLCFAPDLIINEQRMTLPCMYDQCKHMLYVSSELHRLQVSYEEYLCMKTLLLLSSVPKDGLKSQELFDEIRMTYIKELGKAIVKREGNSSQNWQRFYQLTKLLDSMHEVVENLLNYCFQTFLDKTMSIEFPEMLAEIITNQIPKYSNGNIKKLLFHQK

Progesterone receptor = molecular target: T2, Progesterone receptor (Homo sapiens, UniProt P06401); test: Displacement of [3H]progesterone from human Progesterone receptor A
T2 sequence (P06401 whole entry): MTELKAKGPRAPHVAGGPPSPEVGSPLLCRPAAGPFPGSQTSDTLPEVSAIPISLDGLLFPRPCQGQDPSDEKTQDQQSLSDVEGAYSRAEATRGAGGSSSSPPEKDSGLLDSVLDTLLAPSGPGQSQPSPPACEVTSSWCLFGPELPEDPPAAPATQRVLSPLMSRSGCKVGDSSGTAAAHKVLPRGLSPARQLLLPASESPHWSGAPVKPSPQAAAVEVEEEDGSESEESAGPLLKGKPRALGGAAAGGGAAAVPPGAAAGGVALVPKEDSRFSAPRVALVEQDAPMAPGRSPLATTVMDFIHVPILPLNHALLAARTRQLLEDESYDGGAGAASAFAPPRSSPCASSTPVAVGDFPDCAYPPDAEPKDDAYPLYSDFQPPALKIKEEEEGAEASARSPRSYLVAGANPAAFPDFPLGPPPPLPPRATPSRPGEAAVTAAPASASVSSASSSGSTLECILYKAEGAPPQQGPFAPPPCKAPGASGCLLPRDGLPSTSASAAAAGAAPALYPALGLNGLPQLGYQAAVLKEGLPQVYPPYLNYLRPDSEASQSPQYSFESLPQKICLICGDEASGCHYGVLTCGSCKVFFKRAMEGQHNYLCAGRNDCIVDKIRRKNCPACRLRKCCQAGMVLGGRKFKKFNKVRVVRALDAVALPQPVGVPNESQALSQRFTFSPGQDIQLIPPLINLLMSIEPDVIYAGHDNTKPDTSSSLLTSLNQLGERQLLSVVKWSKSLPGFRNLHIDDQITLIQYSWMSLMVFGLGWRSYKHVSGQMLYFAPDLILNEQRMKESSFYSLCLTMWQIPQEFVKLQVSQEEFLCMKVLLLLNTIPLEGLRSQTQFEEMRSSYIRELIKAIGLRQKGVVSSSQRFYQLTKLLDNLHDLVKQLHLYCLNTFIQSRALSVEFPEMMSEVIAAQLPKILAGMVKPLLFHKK

Glucocorticoid receptor [2] = molecular target: T1, Glucocorticoid receptor; test: Binding affinity towards human glucocorticoid receptor (GR) was determined using [3H]dexamethasone as radioligand in […] cells; format: cell-based
[3] = Binding affinity towards estradiol receptor (Estrogen receptor); set-up: species or system Homo sapiens
Summary of the method: (§1)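 Competition radioligand binding; tracers [3H]aldosterone (MR) and [3H]estradiol (ER). Bound ligand collected on hydroxyapatite, washed with ice-cold buffer, counted by scintillation. IC50 obtained from Hill analysis of binding curves, Ki from Cheng-Prusoff. Mean of two experiments in triplicate, single triplicate run, or ≥3 experiments in triplicate.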

[4] = Binding affinity towards aldosterone receptor (Mineralocorticoid receptor); set-up: species or system Homo sapiens; summary of the method: as §1
Rattus norvegicus = test: Reduction in carrageenan induced paw edema in rat after oral dose; format: functional
Summary of the method: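 Sprague-Dawley rats dosed orally, then given carrageenan into the hind paw. Edema read at 3 h as the increase in paw volume. ED50 dose calculated from dose-dependent inhibition of edema.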

Glucocorticoid receptor [5] = molecular target: T1, Glucocorticoid receptor; test: Transcriptional activation in CV-1 cells expressing human glucocorticoid receptor; format: functional, cell-based
Summary of the method: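 Cotransfection of an hGR receptor plasmid with a luciferase reporter driven by the MMTV promoter (four GREs) in CV-1 cells. Seven-point half-log concentration-response curves. EC50 taken as half-maximal response. Efficacy expressed as % of the dexamethasone maximum. Mean of two experiments in triplicate, single triplicate run, or ≥3 experiments in triplicate.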

[6] = molecular target: T3, Glucocorticoid receptor (Homo sapiens) (UniProt P04150); test: Transcriptional activation in CV-1 cells expressing human glucocorticoid receptor compared to Dexamethasone; format: functional, cell-based
T3 sequence (whole entry): T1 sequence (P04150 whole entry)
Summary of the method: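 GRE activation co-transfection in CV-1 cells: hGR receptor plasmid plus a luciferase reporter driven by part of the MMTV promoter (four GRE sites, no known AP-1 or NFκB affinity). Full seven-point, half-log concentration-response curves run in triplicate. EC50 is the concentration at half-maximal response; efficacy is given as % of the dexamethasone maximal response.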

Androgen receptor = molecular target: T4, Androgen receptor (Homo sapiens, UniProt P10275); test: Binding affinity towards testosterone receptor
T4 sequence (P10275 whole entry): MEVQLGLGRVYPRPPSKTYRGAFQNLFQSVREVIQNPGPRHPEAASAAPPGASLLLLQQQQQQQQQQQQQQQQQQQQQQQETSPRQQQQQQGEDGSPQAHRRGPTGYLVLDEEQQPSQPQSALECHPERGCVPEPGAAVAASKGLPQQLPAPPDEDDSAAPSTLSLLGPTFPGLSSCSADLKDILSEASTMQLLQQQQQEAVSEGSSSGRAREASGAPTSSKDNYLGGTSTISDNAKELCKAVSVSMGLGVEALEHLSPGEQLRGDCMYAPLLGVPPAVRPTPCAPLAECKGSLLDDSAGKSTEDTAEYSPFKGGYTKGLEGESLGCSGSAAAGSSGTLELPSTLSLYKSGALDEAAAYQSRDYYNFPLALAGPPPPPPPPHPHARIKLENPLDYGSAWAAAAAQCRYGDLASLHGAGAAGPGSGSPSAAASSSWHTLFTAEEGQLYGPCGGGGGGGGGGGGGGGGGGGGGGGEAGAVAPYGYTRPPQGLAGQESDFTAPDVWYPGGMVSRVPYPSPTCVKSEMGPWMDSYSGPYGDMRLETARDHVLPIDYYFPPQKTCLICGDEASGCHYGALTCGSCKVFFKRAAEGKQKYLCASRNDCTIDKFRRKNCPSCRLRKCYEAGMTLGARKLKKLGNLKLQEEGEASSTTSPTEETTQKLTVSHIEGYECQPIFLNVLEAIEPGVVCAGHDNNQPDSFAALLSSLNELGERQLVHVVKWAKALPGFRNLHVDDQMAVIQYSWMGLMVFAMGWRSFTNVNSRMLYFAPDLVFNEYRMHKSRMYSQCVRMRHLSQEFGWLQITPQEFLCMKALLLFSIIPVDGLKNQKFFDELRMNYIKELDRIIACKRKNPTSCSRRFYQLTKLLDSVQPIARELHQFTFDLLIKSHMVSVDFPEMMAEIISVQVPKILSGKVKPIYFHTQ

| SMILES | pEC50 (Glucocorticoid receptor [1]) | pKi (Progesterone receptor) | pKi (Glucocorticoid receptor [2]) | pKi [3] | pKi [4] | pEC50 (Glucocorticoid receptor [5]) | Efficacy [6] [%] | pKi (Androgen receptor) | ED50 (Rattus norvegicus) [mg/kg] |
| --- | --- | --- | --- | --- | --- | --- | --- | --- | --- |
| C=CCC1Oc2ccc(OC)c(OC)c2-c2ccc3c(c21)C(C)=CC(C)(C)N3 (stereo unspecified) | 6.92 |  |  |  |  |  |  |  |  |
| C=CCC1Oc2ccc(O)c(OC)c2-c2ccc3c(c21)C(C)=CC(C)(C)N3 (stereo unspecified) | 7.85 | 6.82 |  |  |  |  |  |  | 16 |
| C=CCC1Oc2ccc(OCC#N)c(OC)c2-c2ccc3c(c21)C(C)=CC(C)(C)N3 (stereo unspecified) | 6.89 | 5.51 | 7.29 |  |  |  |  |  |  |
| C=CCC1Oc2ccc(CO)c(OC)c2-c2ccc3c(c21)C(C)=CC(C)(C)N3 (stereo unspecified) | 7.28 | 7.00 | 8.18 |  |  |  |  |  |  |
| C=CCC1Oc2ccc(Br)c(OC)c2-c2ccc3c(c21)C(C)=CC(C)(C)N3 (stereo unspecified) | 7.09 | 7.47 |  |  |  |  |  |  |  |
| C=CCC1Oc2cccc(C=C)c2-c2ccc3c(c21)C(C)=CC(C)(C)N3 (stereo unspecified) | 7.92 | 6.36 | 8.36 | < 6.00 | 7.24 | 7.77 | 50 | 6.62 |  |
| C=CCC1Oc2cccc(Cl)c2-c2ccc3c(c21)C(C)=CC(C)(C)N3 (stereo unspecified) | 7.35 |  |  |  |  |  |  |  |  |
| C#Cc1cccc2c1-c1ccc3c(c1C(CC=C)O2)C(C)=CC(C)(C)N3 (stereo unspecified) | 7.23 | 5.62 | 8.16 | < 6.00 | 6.46 | 6.89 | 92 | 6.19 |  |
| C=CCC1Oc2c(C=C)ccc(OC)c2-c2ccc3c(c21)C(C)=CC(C)(C)N3 (stereo unspecified) | 6.81 | 6.35 | 7.47 |  |  |  |  |  |  |
| C=CCOc1ccc2c(c1OC)-c1ccc3c(c1C(CC=C)O2)C(C)=CC(C)(C)N3 (stereo unspecified) | 6.85 |  |  |  |  |  |  |  |  |
| C#CCOc1cccc2c1-c1ccc3c(c1C(CC=C)O2)C(C)=CC(C)(C)N3 (stereo unspecified) | 6.57 |  | 8.38 |  |  | < 6.52 | 9 |  |  |
| C=CCC1Oc2ccc(O)c(Cl)c2-c2ccc3c(c21)C(C)=CC(C)(C)N3 (stereo unspecified) | 8.30 |  |  |  |  |  |  |  | 15 |
| C=CCC1Oc2cccc(O)c2-c2ccc3c(c21)C(C)=CC(C)(C)N3 (stereo unspecified) | 6.60 |  | 7.56 | < 6.00 | 5.86 | 6.26 | 29 | 5.69 |  |
| C=CCC1Oc2cccc(OC)c2-c2ccc3c(c21)C(C)=CC(C)(C)N3 (stereo unspecified) [AL-43] |  |  |  | < 6.00 | 7.34 |  | 68 | 5.91 | 15 |
| C=CCC1Oc2cccc(C#N)c2-c2ccc3c(c21)C(C)=CC(C)(C)N3 (stereo unspecified) | 7.22 |  |  | < 6.00 | < 5.30 | 6.71 | 87 | < 5.30 |  |
| C=CCC1Oc2cccc(SC)c2-c2ccc3c(c21)C(C)=CC(C)(C)N3 (stereo unspecified) | 7.74 |  |  | < 6.00 | 7.03 | 6.91 | 60 | 5.61 |  |

Now from value to compound, other results behind:

| pEC50 (Glucocorticoid receptor [1]) | pKi (Progesterone receptor) | pKi (Glucocorticoid receptor [2]) | pKi [3] | pKi [4] | pEC50 (Glucocorticoid receptor [5]) | Efficacy [6] [%] | pKi (Androgen receptor) | SMILES | ED50 (Rattus norvegicus) [mg/kg] |
| --- | --- | --- | --- | --- | --- | --- | --- | --- | --- |
| 7.03 | 7.54 | 8.27 |  |  |  |  |  | C=CCC1Oc2ccc(Cl)c(OC)c2-c2ccc3c(c21)C(C)=CC(C)(C)N3 (stereo unspecified) |  |
|  |  |  | < 6.00 | 7.43 |  |  |  | C[C@]12C=CC(=O)C=C1CCC1[C@@H]2[C@@H](O)C[C@@]2(C)[C@H]1CC[C@]2(O)C(=O)CO (single isomer, unassigned) [PREDNISOLONE] |  |
| 7.23 | < 5.30 |  |  |  |  |  |  | C=CCC1Oc2c(Br)ccc(OC)c2-c2ccc3c(c21)C(C)=CC(C)(C)N3 (stereo unspecified) |  |
| 7.09 | < 5.30 |  |  |  |  |  |  | C=CCC1Oc2c(C)ccc(OC)c2-c2ccc3c(c21)C(C)=CC(C)(C)N3 (stereo unspecified) |  |
| 6.46 |  | 7.47 | < 6.00 | < 5.30 | < 6.52 | 2 | < 5.30 | C=CCC1Oc2ccccc2-c2ccc3c(c21)C(C)=CC(C)(C)N3 (stereo unspecified) |  |
| 7.74 | 6.46 | 8.66 | < 6.00 | 7.45 | 7.46 | 70 | 7.02 | C=CCC1Oc2cccc(OC(F)F)c2-c2ccc3c(c21)C(C)=CC(C)(C)N3 (stereo unspecified) | 21 |
| 6.80 |  |  |  |  |  |  |  | C#CCOc1ccc2c(c1OC)-c1ccc3c(c1C(CC=C)O2)C(C)=CC(C)(C)N3 (stereo unspecified) |  |
| 7.00 |  |  |  |  |  |  |  | C=CCC1Oc2ccc(C(=O)OC)c(OC)c2-c2ccc3c(c21)C(C)=CC(C)(C)N3 (stereo unspecified) |  |
| 7.72 |  | 8.64 | < 6.00 | 6.53 | 7.21 | 69 | 5.88 | C=CCC1Oc2cccc(CO)c2-c2ccc3c(c21)C(C)=CC(C)(C)N3 (stereo unspecified) |  |
|  | 7.66 |  |  |  |  |  |  | C=CCC1Oc2c(Br)cc(O)c(Cl)c2-c2ccc3c(c21)C(C)=CC(C)(C)N3 (stereo unspecified) |  |
| 7.72 | 5.53 | 8.15 | < 6.00 | 6.60 | 7.49 | 60 | 5.59 | C=CCC1Oc2cccc(NC)c2-c2ccc3c(c21)C(C)=CC(C)(C)N3 (stereo unspecified) |  |
